NR2E3 ag-1: NR2E3 agonists in two-hybrid cells, primary screen, cell-based, luminescence, CHO-S, Gal4-NCOR/VP16-NR2E3 | inhibition of corepressor binding, % at 3.98 µM | AID 602229, 2012 | 360,000 compounds, 0.35% hits | Photoreceptor-specific nuclear receptor (Homo sapiens), Q9Y5X4 | luciferase;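 active = inhibition above the mean of all tested compounds plus 3 SD, cut at about 70% in these data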;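 also: 0% = DMSO with NR2E3 transfected cells and 100% = cells lacking NR2E3 construct; higher means lower luciferase signal from less NR2E3 corepressor binding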
Gli-Sufu antag: Gli-Sufu pathway antagonists, primary screen, luciferase luminescence, Sufu-KO-LIGHT cells, uHTS; Sufu-KO-LIGHT fibroblasts, Gli luciferase reporter luminescence; inhibition, % at 5 µM; 340,000 compounds, 0.74% hits; AID 588413, 2011;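 active = inhibition above about 55%, limit read from the data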;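 also: 0% = DMSO-treated cells and 100% = wells with medium but no cells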
Jurkat NFkB inh: inhibitors of induced NF-kB luciferase reporter, primary screen, TCR NF-kB activation inhibitor project, cell-based, luminescence, uHTS; inhibition, % at 4 µM; 330,000 compounds, 0.53% hits; Jurkat, PMA/ionomycin-induced NF-kB luciferase reporter; in the data active = inhibition above about 50%
GalR3 antag: GalR3 antagonists in HEK293 cells, primary screen, cell-based, fluorescence readout | Galanin receptor type 3 (Homo sapiens), O60755 | HEK293 GalR3-CNG cAMP membrane potential fluorescence; galR3 body fused to GalR1 C-terminus | inhibition, % at 3 µM | 360,000 compounds, 0.44% hits | AID 651719, 2012;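 active = inhibition above the screen-wide average plus 3 SD, cut at about 13% in these data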;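 also: forskolin and galanin both at EC90 stimulate the cells; cAMP rise reported by CNG channel membrane potential dye signal; 0% = forskolin plus galanin with DMSO and 100% = forskolin alone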
Target sequence (O60755 1-299 limits assumed): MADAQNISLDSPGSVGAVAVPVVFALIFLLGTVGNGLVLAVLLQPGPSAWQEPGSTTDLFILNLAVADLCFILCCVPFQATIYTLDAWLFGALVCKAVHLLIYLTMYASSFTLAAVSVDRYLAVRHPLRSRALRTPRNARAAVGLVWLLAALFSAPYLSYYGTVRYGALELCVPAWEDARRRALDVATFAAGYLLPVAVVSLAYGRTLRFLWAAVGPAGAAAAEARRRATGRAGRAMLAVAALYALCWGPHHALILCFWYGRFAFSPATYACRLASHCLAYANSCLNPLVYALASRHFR
697 NFkB inh: inhibitors of PMA/ionomycin-induced NF-kB reporter, 697 cells, primary screen, B-cell NF-kB inhibitor project, cell-based, luminescence, uHTS; inhibition, % at 4 µM; 330,000 compounds, 0.33% hits; AID 435022, 2010; 697 B-cell NF-kB luciferase reporter, 16 h; in the data active = inhibition above about 35%
NR2E3 ag-2: inhibitors of NR2E3-RetCOR corepressor binding, primary screen, NR2E3 agonist project, biochemical, TR-FRET, GST-NR2E3, biotin-RetCOR. Photoreceptor-specific nuclear receptor (Homo sapiens), Q9Y5X4. 1536-well. inhibition of corepressor binding, % at 4.78 µM. 320,000 compounds, 0.12% hits. AID 2300, 2010;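 active = percent inhibition above the cutoff of mean plus 3 SD of all tested compounds, set per screening campaign, cut at about 20% in these data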;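 also: 0% = DMSO wells and 100% = biotin wells as full block of FRET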
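Assay system: NR2E3–RetCOR corepressor complex. Quantity: 1.35 nM GST-NR2E3. Buffer or medium: pH 7.5 Tris-based buffer. Reagent: biotinylated RetCOR corepressor at 7 nM final. Schedule: 5 h at 4 °C. Detection: TR-FRET, emission read at 617 and 671 nm. Replicates: one well per compound, singlicate testing.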
NR2E3 ag conf: NR2E3 agonist confirmation in cells, cell-based, luminescence, CHO-S two-hybrid. shares compounds with NR2E3 ag-1. CHO-S mammalian two-hybrid NR2E3-NCOR, luciferase luminescence. AID 624378, 2012. 2,300 compounds, 51% hits. inhibition, % at 3.98 µM;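 active = average inhibition above a cutoff equal to the mean inhibition of all tested compounds plus one SD, cut at about 70% in these data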;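 also: 0% = DMSO in NR2E3 cells and 100% = DMSO in cells lacking NR2E3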
GAL4-VP16 luc: GAL4-VP16 reporter modulators, confirmation, counter-screen for NR2E3 agonist project, cell-based, luminescence, CHO-S, high throughput; shares compounds with NR2E3 ag-1; 2,300 compounds, 29% hits; inhibition, % at 3.98 µM; CHO-S GAL4-VP16 luciferase reporter; AID 624379, 2012;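 active = mean inhibition above a cutoff equal to the average over all tested compounds plus one standard deviation, cut at about 70% in these data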;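 also: luciferase from a UAS reporter driven by GAL4-VP16 transactivation; 0% = DMSO with VP16-transfected cells and 100% = DMSO with cells lacking VP16; higher means less reporter light so more repression of VP16 activity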
* marks the source's active call; other numbers are inactive results; . = not tested or not shown. Sampled rows, rich in hits. Any-hit rate of the full collection: about 1.8%.

SMILES	NR2E3 ag-1	Gli-Sufu antag	Jurkat NFkB inh	GalR3 antag	697 NFkB inh	NR2E3 ag-2	NR2E3 ag conf	GAL4-VP16 luc
O=C(c1ccc([N+](=O)[O-])s1)N1CCN(c2ccccn2)CC1	-23	-1	15	-8	5	0	.	.
Cc1cc(C(=O)COC(=O)C23CC4CC(CC(O)(C4)C2)C3)c(C)n1C	-56	-47	-47	3	-28	.	.	.
O=C(Nc1ccc(Cn2cccn2)cc1)c1ccc(COc2ccccc2Br)cc1	64	0	-34	-8	-9	-4	86*	-15
Cc1nc2ncnn2c(N2CCN(c3cccc(C(F)(F)F)c3)CC2)c1C	71*	18	19	-8	-58	-4	72*	47
CCOC(=O)c1ccc2[nH]c(C)c(CCC(C)=O)c(=O)c2c1	11	-10	-14	-2	-24	9	.	.
COc1ccccc1CNc1nc(NCc2ccc(C)cc2C)c2sccc2n1	55	.	.	.	.	.	65	61
CCS(=O)(=O)N(C)C[C@@H]1OCc2ccccc2-c2c(n(C)c3ccccc23)C(=O)N([C@H](C)CO)C[C@@H]1C	.	.	.	-2	.	.	.	.
Oc1ccc(O)c(C=NNC(=S)NC2CC3CC2C2C=CCC32)c1 (stereo not drawn)	53	.	.	-6	.	.	-18	-34
NC(=O)c1sc2nc(-c3cccnc3)ccc2c1N	-56	-5	-5	2	2	-4	.	.
CCn1nc(CC(C)C)cc1C(=O)N1CCCC(Nc2ccc(OC)cc2)C1 (stereo not drawn)	-28	-10	7	-3	-7	0	.	.
CCCCOc1ccc(C(=O)NC2CCCCN(CCC)C2=O)cc1 (stereo not drawn)	.	.	.	-6	.	.	.	.
CC(C)(C)C1CCc2c(sc(NC(=O)CSc3ncn[nH]3)c2C#N)C1 (stereo not drawn)	-60	3	-10	-3	-11	-2	.	.
O=C(NN=Cc1ccccc1Cl)C(=O)Nc1cccc(C(F)(F)F)c1	.	.	.	-4	.	.	.	.
Clc1ccc(CN2CCN(c3ncc(Cc4ccccc4)cn3)CC2)c(Cl)c1	.	.	.	-7	.	.	.	.
COc1ccc(S(=O)(=O)Nc2ccc3c(c2)OCO3)cc1OC	-7	-3	-15	-7	-8	-1	.	.
COc1ccccc1OCCNS(=O)(=O)c1ccc2oc3ccccc3c2c1	51	10	9	-6	12	0	62	68
CCc1cc2c(nc1CC)CCCN2S(=O)(=O)c1ccc(C#N)cc1	.	.	.	-7	.	.	.	.
CCc1c(C)nc(SC/C=C/c2ccccc2)[nH]c1=O	83*	5	1	.	24	-1	41	43
CC(=O)Nc1ccc(Sc2ccc([N+](=O)[O-])o2)cc1	72*	1	.	1	.	.	93*	4
O=C(CCN1C(=O)/C(=C/c2ccccc2Cl)SC1=S)Nc1ccccc1C(=O)O	-24	7	-6	-8	-5	0	.	.
Nc1ccn([C@@H]2O[C@H](C(=O)N[C@H](Cc3ccccc3)C(=O)NCc3cccc4c3OCO4)[C@@H](O)[C@H]2O)c(=O)n1	.	.	.	-7	.	.	.	.
Cc1ccccc1OCCCCc1c(C)n[nH]c1C	71*	12	-2	-7	-27	2	91*	60
